Data taken from ChEMBL document CHEMBL3286381 (J Med Chem, 2014).

Tests used:
Assay type in all cases: ADME, cell-based
Conditions in all cases: cos-7, 1 h
[1] = molecular target: T1, Ectonucleotide pyrophosphatase/phosphodiesterase family member 1 (Homo sapiens, UniProt P22413); experiment: Drug metabolism assessed as human NPP1-mediated compound hydrolysis expressed in African green monkey COS7 cells at 100 uM after 1 hr by HPLC analysis
T1 sequence (P22413 whole entry): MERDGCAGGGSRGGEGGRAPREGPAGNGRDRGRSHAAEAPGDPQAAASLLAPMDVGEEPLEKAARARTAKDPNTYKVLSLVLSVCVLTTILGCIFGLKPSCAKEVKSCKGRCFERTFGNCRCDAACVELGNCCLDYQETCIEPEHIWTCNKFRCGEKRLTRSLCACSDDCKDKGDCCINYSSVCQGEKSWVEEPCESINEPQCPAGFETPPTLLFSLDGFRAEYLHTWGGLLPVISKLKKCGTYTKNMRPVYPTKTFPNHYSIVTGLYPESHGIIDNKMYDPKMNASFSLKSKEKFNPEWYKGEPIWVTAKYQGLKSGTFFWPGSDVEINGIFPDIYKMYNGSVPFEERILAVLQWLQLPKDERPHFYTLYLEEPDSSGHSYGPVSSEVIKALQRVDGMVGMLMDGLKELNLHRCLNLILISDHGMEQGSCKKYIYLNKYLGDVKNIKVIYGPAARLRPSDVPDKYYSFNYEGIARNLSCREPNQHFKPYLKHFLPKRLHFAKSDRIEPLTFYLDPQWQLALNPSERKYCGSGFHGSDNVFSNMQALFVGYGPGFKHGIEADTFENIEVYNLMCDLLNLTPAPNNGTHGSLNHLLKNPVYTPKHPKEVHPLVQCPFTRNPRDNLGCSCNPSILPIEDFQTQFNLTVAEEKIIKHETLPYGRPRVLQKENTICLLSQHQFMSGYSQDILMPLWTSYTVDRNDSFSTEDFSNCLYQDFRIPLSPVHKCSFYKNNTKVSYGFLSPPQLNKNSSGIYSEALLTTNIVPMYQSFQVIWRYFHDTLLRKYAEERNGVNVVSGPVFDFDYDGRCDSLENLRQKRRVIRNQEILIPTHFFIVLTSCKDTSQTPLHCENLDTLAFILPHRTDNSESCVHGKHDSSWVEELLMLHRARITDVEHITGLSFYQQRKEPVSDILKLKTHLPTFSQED

[2] = molecular target: T2, Ectonucleoside triphosphate diphosphohydrolase 3 (Homo sapiens, UniProt O75355); experiment: Drug metabolism assessed as human NTPDase-3-mediated compound hydrolysis expressed in African green monkey COS7 cells at 100 uM after 1 hr by HPLC analysis
T2 sequence (O75355 whole entry): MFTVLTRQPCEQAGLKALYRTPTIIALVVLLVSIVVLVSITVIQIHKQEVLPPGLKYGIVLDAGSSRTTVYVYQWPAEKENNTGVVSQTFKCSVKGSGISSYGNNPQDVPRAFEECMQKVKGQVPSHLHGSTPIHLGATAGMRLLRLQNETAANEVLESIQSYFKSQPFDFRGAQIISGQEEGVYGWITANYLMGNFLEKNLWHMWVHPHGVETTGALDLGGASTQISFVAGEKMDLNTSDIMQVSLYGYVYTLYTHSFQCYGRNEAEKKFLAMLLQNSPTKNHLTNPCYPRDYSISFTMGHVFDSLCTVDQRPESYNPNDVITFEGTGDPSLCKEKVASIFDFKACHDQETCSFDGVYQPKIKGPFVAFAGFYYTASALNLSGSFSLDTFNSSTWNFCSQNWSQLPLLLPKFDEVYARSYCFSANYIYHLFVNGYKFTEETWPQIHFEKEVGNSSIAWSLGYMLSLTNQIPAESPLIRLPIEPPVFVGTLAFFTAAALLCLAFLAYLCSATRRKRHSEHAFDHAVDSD
In short: (§1)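 Protein extracts are from COS-7 cells transiently transfected with human NTPDase1, 2, 3 or 8. The incubation uses Tris–Ringer buffer pH 7.3 at 37 °C with 3 min extract preincubation. Analogue is added alone at 100 μM final. […] Three experiments in triplicate.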

[3] = molecular target: T3, Ectonucleotide pyrophosphatase/phosphodiesterase family member 3 (Homo sapiens, UniProt O14638); experiment: Drug metabolism assessed as human NPP3-mediated compound hydrolysis expressed in African green monkey COS7 cells at 100 uM after 1 hr by HPLC analysis
T3 sequence (O14638 whole entry): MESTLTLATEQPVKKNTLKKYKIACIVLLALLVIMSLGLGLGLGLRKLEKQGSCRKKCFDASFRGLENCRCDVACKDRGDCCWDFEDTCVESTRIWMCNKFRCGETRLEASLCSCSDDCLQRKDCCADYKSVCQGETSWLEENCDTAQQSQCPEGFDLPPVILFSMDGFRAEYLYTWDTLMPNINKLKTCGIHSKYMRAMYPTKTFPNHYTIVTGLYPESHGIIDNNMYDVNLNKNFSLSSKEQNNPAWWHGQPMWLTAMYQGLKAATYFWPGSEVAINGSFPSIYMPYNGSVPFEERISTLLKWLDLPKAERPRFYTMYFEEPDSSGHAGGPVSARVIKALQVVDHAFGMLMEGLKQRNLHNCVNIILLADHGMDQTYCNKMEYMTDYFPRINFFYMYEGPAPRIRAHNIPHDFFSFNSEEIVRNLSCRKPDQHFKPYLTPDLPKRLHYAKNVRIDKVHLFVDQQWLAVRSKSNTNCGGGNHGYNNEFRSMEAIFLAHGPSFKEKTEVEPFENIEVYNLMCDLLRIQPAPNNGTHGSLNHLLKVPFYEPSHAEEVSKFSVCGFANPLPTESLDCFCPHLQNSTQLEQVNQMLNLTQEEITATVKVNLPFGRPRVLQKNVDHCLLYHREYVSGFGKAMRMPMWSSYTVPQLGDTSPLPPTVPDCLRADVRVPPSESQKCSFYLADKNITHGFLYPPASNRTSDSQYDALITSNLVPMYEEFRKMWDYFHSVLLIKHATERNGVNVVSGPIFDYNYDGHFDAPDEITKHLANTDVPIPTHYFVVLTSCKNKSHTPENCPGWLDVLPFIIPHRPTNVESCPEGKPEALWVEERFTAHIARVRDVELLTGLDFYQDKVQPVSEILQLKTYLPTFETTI

[4] = molecular target: T4, Ectonucleoside triphosphate diphosphohydrolase 2 (Homo sapiens, UniProt Q9Y5L3); experiment: Drug metabolism assessed as human NTPDase-2-mediated compound hydrolysis expressed in African green monkey COS7 cells at 100 uM after 1 hr by HPLC analysis; in short: as §1
T4 sequence (Q9Y5L3 whole entry): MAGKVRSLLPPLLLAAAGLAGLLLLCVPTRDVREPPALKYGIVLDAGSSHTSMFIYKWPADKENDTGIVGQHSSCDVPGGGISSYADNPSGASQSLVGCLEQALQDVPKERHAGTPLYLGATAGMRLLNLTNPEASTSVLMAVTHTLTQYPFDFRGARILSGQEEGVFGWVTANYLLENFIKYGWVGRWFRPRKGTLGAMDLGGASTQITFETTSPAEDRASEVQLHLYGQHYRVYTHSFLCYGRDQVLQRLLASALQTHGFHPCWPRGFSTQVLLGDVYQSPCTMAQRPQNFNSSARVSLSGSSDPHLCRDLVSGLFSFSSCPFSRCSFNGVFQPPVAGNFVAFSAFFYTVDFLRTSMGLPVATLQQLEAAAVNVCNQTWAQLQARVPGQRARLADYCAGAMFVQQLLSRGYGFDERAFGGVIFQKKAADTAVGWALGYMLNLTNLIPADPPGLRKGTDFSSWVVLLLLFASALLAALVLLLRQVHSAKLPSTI

[5] = molecular target: T5, Ectonucleoside triphosphate diphosphohydrolase 1 (Homo sapiens, UniProt P49961); experiment: Drug metabolism assessed as human NTPDase-1-mediated compound hydrolysis expressed in African green monkey COS7 cells at 100 uM after 1 hr by HPLC analysis; in short: as §1
T5 sequence (P49961 whole entry): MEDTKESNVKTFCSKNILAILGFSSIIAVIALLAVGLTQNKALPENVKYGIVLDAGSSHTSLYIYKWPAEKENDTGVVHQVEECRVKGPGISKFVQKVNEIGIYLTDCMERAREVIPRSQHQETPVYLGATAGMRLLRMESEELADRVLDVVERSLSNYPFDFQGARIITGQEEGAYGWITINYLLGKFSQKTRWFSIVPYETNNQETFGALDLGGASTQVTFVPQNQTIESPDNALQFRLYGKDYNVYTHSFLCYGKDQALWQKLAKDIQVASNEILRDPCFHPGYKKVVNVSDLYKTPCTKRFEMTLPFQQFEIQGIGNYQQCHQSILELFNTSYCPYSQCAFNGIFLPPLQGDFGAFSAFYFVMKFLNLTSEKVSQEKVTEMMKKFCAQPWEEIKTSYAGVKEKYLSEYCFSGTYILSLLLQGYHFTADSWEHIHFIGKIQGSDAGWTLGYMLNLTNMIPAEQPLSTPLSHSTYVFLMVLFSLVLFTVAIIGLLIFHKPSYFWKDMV

Nc1ncnc2c1ncn2[C@@H]1O[C@H](COP(=O)(O)OP(=O)(O)OP(=O)(O)O)[C@@H](O)[C@H]1O [ADENOSINE TRIPHOSPHATE]
Drug metabolism [1]: 67 nmol/min/mg | Drug metabolism [2]: 240 nmol/min/mg | Drug metabolism [3]: 54 nmol/min/mg | Drug metabolism [4]: 1051 nmol/min/mg | Drug metabolism [5]: 807 nmol/min/mg
